Activity calls are given as the source filed them. No cut-off for these calls is given here.
Columns and labels:
[1] = target: T1, Anoctamin-1 (Homo sapiens) (UniProt Q5XXA6); assay: Inhibition of human TMEM16A expressed in FRT cells co-expressing YFP assessed as decrease in iodide influx at 10 uM measured after 10 mins for 2 to 12 sec in presence of ATP by fluorescence assay; type: cell-based
T1 sequence (whole entry): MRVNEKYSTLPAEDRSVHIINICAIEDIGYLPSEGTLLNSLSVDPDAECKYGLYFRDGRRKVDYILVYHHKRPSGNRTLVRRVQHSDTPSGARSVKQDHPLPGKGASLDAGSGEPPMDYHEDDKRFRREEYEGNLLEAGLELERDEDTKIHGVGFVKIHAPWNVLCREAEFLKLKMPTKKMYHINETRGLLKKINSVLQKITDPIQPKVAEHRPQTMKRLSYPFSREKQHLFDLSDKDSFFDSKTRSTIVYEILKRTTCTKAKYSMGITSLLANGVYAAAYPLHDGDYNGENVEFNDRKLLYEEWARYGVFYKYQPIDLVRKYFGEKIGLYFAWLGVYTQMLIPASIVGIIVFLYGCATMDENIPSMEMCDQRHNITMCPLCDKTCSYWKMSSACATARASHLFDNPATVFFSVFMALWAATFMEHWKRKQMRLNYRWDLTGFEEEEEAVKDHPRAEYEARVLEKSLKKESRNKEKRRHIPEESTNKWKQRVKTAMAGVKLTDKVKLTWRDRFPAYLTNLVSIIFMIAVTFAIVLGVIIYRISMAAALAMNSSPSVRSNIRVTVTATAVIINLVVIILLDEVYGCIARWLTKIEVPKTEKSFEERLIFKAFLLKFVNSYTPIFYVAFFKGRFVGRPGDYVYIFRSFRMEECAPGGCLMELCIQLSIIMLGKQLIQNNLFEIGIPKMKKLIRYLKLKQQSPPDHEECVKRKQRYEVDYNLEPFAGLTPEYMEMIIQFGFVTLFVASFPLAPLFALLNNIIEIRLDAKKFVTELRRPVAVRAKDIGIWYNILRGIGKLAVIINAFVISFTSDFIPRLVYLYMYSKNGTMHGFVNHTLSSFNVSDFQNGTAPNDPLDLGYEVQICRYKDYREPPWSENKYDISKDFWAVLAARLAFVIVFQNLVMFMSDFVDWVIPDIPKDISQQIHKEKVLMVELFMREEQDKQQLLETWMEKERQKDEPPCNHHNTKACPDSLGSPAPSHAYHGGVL
In short: (§1)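 FRT cells stably coexpressing TMEM16A and YFP-H148Q; compound at 10 μM. Fluorescence quenching read in plate reader after iodide addition (activation) or iodide plus ATP addition (inhibition); initial rate of iodide influx computed as linear measure of channel function. Representative of two to four experiment sets.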

[2] = Elevation of cAMP level in Fischer rat thyroid cells co-expressing YFP and human CFTR at 10 uM incubated for 10 mins by immunoassay; type: ADME, cell-based; conditions: thyroid cell
In short: (§2)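 FRT cells expressing wild-type CFTR in 12-well plates, PBS-washed, incubated 10 min with 10 μM compound without or with 90 nM forskolin; references were forskolin alone (90 nM, 20 μM) and 20 μM forskolin + 100 μM IBMX. Lysates assayed for cAMP by immunoassay; mean ± SEM, n = 4.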

HT-29 [3] = assay: Inhibition of iodide influx in human HT-29 cells expressing YFP at 10 uM measured after 10 mins for 2 to 12 sec in presence of ATP by fluorescence assay; type: functional, cell-based
In short: (§3)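 HT-29 cells expressing YFP halide sensor, 10 μM compound, for non-TMEM16A calcium-activated chloride channel. Plate reader fluorescence quenching after iodide addition (activation) or iodide plus ATP addition (inhibition); initial rate of iodide influx computed as linear measure of channel function. Representative of two to four experiment sets.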

Homo sapiens [4] = organism: Homo sapiens; assay: Inhibition of potassium channel in human primary bronchial epithelial cells assessed as effect on short-circuit current at 10 uM after 10 mins by voltage clamp method
In short: (§4)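 Primary human bronchial epithelial cells grown at air-liquid interface, mounted in Ussing chambers in symmetrical HCO3−-buffered solutions (95% O2/5% CO2, 37 °C), with Ag/AgCl electrodes. After 10 min preincubation with 10 µM compound, sequential additions were 20 µM amiloride, 20 µM forskolin, 10 µM CFTRinh-172 and 100 µM ATP. Traces represent two to four experiment sets.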

[5] = Elevation of forskolin-stimulated cAMP level in Fischer rat thyroid cells co-expressing YFP and human CFTR at 10 uM incubated for 10 mins by immunoassay; type: ADME, cell-based; conditions: thyroid cell; in short: as §2
Homo sapiens [6] = organism: Homo sapiens; assay: Inhibition of calcium-activated chloride channel in human primary bronchial epithelial cells assessed as inhibition of ATP-induced short-circuit current at 10 uM preincubated for 10 mins followed by ATP addition by voltage clamp method; in short: as §4
HT-29 [7] = assay: Increase of iodide influx in human HT-29 cells expressing YFP at 10 uM measured after 10 mins for 2 to 12 sec by fluorescence assay; type: functional, cell-based; in short: as §3
[8] = Elevation of cytoplasmic calcium level in Fischer rat thyroid cells co-expressing YFP and human CFTR at 10 uM incubated for 5 mins by fluo-4 dye based fluorescence assay; type: ADME; conditions: thyroid cell
In short: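 FRT cells in 96-well plates loaded with Fluo-4 NW, pretreated 5 min with 10 μM compound or control; 100 μM ATP added as calcium agonist. Fluorescence followed in plate reader with syringe pumps. Representative of two to four experiment sets.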

[9] = target: T1, Anoctamin-1 (Homo sapiens); assay: Activation of human TMEM16A expressed in FRT cells co-expressing YFP assessed as increase in iodide influx at 10 uM measured after 10 mins for 2 to 12 sec by fluorescence assay; type: cell-based; in short: as §1
Homo sapiens [10] = organism: Homo sapiens; assay: Inhibition of ENaC in human primary bronchial epithelial cells assessed as effect on short-circuit current at 10 uM after 10 mins by voltage clamp method; in short: as §4
[11] = Cytotoxicity against Fischer rat thyroid cells assessed as effect on cell survival up to 10 uM after 8 hrs by alamar blue assay; type: cell-based
In short: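 FRT cells cultured overnight, then incubated 8 h with compound up to 10 μM; 33% DMSO as positive control. Viability read by Alamar Blue; mean ± SEM, n = 8.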

[12] = Solubility of the compound in phosphate buffered solution; type: physicochemical

SMILES | inhibition [1] | Activity [2] | inhibition (HT-29 [3]) | inhibition (Homo sapiens [4]) | Activity [5] | inhibition (Homo sapiens [6]) | Activity (HT-29 [7]) | Activity [8] | Activity [9] | inhibition (Homo sapiens [10]) | Activity [11] | solubility [12]
CNc1nc(Nc2ccccc2)nc(OCC(F)(F)C(F)F)n1 | inactive | Non-Toxic | inactive | inactive | Non-Toxic | inactive | inactive | Non-Toxic | inactive | inactive | Non-Toxic | ≤ 10 µM
CCN(CC)c1nc(Nc2ccc3ncsc3c2)nc(OC(C(F)(F)F)C(F)(F)F)n1 | inactive | Non-Toxic | inactive | inactive | Non-Toxic | inactive | inactive | Non-Toxic | inactive | inactive | Non-Toxic | ≤ 10 µM

— ChEMBL document CHEMBL3997791, “Nanomolar-Potency Aminophenyl-1,3,5-triazine Activators of the Cystic Fibrosis Transmembrane Conductance Regulator (CFTR) Chloride Channel for Prosecretory Therapy of Dry Eye Diseases” (J Med Chem, 2017)
